The source made the active and inactive calls. No cut-off for these calls is given here.

This assay concerns Neuraminidase (Influenza A virus (strain A/Udorn/307/1972 H3N2)), P0DOF9 [E119V,I222L]. As to the kind of experiment: Binding affinity to zanamivir/oseltamivir resistant recombinant Influenza A virus (A/Moscow/10/99(H3N2)) Neuraminidase N2 E119V/I222L double mutant expressed in baculovirus infected insect cells at 100 to 1000 nM measured up to 160 sec by surface plasmon resonance analysis. In short, it runs like this:
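NA covalently immobilised on CM5 chip by amine coupling. Analyte passed over at several concentrations in running buffer. BSA served as negative control protein. Constants from a steady-state affinity model; triplicate experiments.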
For orientation: SPR reads the build-up and loss of mass on a sensor chip optically.

With `COCCOCCOCCOCCOCCOCCOCCOCCOCCOCc1cn(CC(Cn2cc(COCCOCCOCCOCCOCCOCCOCCOCCOCCOC)nn2)(Cn2cc(COCCOCCOCCOCCOCCOCCOCCOCCOCCOC)nn2)Cn2cc(COCCOCCOCCOCCOCCOCCOCCOCCOCCOC)nn2)nn1`, the outcome was inactive.

The values above are taken from ChEMBL document CHEMBL4425127 (J Med Chem, 2016).
